VLA-4 inh: inhibition in human VLA-4 binding assay, primary screen, VLA-4 allosteric modulator project, MLPCN library, flow cytometry, VLA-4 expressing cells; AID 2557, 2010; Integrin alpha-4 (Homo sapiens), P13612; actives 0.2% (n = 330,000); ligand binding flow cytometry; inhibition, % (about 7 µM as worked out from the volumes in the protocol); in the data active means inhibition above about 50%
Target sequence (P13612 whole entry, looked up): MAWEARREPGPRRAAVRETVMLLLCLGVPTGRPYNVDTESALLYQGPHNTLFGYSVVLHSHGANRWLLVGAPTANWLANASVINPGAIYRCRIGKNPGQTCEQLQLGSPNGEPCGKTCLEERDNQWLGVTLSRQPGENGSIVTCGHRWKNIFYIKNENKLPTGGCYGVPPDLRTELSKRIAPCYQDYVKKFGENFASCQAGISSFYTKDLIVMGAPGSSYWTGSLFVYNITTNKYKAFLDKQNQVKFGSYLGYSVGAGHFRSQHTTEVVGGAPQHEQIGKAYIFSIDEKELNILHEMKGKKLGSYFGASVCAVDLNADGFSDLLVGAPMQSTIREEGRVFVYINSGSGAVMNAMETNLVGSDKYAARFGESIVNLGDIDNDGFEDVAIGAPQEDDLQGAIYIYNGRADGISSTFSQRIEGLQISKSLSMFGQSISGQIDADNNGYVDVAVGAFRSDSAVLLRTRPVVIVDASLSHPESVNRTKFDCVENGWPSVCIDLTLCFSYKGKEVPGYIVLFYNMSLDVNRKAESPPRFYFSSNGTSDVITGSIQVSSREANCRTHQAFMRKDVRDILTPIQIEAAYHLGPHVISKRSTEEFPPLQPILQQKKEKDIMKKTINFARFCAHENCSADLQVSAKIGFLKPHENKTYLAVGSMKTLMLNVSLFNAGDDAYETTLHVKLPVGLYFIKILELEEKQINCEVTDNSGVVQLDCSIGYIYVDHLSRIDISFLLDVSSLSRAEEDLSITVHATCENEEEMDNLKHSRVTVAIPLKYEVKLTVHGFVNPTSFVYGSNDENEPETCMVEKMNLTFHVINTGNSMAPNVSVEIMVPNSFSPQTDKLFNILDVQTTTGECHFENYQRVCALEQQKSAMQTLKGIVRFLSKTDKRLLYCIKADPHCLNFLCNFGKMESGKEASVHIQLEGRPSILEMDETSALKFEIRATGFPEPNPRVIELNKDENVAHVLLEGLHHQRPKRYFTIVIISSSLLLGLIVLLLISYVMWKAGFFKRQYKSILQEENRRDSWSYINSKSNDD
Myeloid diff 2: induction of myeloid progenitor differentiation, primary screen, cell-based, flow cytometry, MLPCN library; ER-HoxA9 myeloid progenitors, lysozyme-GFP differentiation; calls only at 10 µM; actives 1% (n = 360,000); AID 624256, 2012;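 active means normalized GFP-positive differentiation at or above the plate's own cutoff, the solvent-only control mean plus 3 SD; inconclusive means no clear call, values can overlap the other calls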;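 further: cells exposed to compound for four days before flow analysis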
Platelet DG rel: inhibitors of platelet dense granule secretion, primary screen, cell-based, MLPCN, human platelets; inhibition, %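 (compounds screened at 7.5 µM in platelet-rich plasma)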; actives 0.22% (n = 300,000); human platelet-rich plasma, SFLLRN dense granule ATP release, luminescence;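 active means mean replicate score, as percent of positive control, at or above 50; inconclusive means mean below 50 but at least one replicate at or above 50; inactive means mean and every replicate below 50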
SENP1 inh: human SENP1 catalytic domain inhibitors, primary screen, biochemical, FRET, uHTS; Sentrin-specific protease 1 (Homo sapiens), Q9P0U3; recombinant SENP1 catalytic domain, CyPet-SUMO1-YPet FRET cleavage; inhibition, % at 10 µM; actives 0.21% (n = 360,000); AID 624204, 2012;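 active means inhibition at least 30% at 10 µM, raw YFP signal under a set limit, fluorescence ratio 0.5 to 1.5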;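 further: 0% = enzyme with DMSO and 100% = no enzyme wells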
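Material: hSENP1 catalytic domain, recombinant; medium: Tris pH 8 with BME, BSA, NP40 and catalase; compound: single concentration of 10 µM compound, 0.5% DMSO final; technique: FRET read of cyan and yellow fluorescence; timing: 50 min enzyme reaction, room temperature, light-protected; reagent: SFCypet-SUMO1-SFYpet substrate at 25 nM; control set: no-enzyme low, enzyme-DMSO high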
Active calls of the source: *; i = inactive; u = inconclusive; x = no result given; + = active, no number. In the library only some 1.5% were active in any assay of this set; here they are far more common.

SMILES	VLA-4 inh	Myeloid diff 2	Platelet DG rel	SENP1 inh
CC(=O)NN1C(=O)/C(=C/c2ccc(Br)o2)SC1=S	-20	i	1	43*
COc1cc(C(=O)N(C)CC(=O)Nc2cccc(F)c2)ccc1OCc1ccccc1	2	i	19	1
CCN(CC)C(=O)c1cccc(NC(=O)CC23CC4CC(CC(C4)C2)C3)c1	8	+	0	1
Nc1ccc(-c2c3ccc(=O)cc-3oc3cc(O)ccc23)c(C(=O)O)c1	-6	+	x	54
CN(C)C(CNC(=O)c1ccc(-c2ccccc2)cc1)c1ccccc1 (stereo not given)	12	+	-2	0
Cc1nc2ccc(C(=O)N3CCCC(CO)(Cc4ccc(F)cc4F)C3)cc2nc1C (stereo not given)	0	i	-6	0
CN1/C(=C\C(=O)COC(=O)Cn2nnc(-c3ccccc3)n2)C(C)(C)c2ccccc21	i	+	0	-2
Cc1nn(-c2ccccc2)c(Cl)c1/C=N/NC(=O)c1[nH]ncc1Br	6	u	60*	-2
O=S(=O)(c1ccccc1)N1CCN(c2cc(-c3ccccc3)nc3ncnn23)CC1	-11	+	8	2
O=[N+]([O-])c1ccc(N/N=C/c2c[nH]c3ccccc23)cc1	i	+	-3	-23
CCOc1cc(CNc2ccccc2)cc(Br)c1OCC(=O)NC(C)(C)C	-3	i	7	0
Cc1ccc(S(=O)(=O)NC(=O)c2cc(C)n(C3CC3)c2C)cc1	19	i	-4	1
CN(CC(=O)Nc1ccc(F)c(F)c1F)C(=O)C1CCN(C(=O)Nc2ccccc2)CC1	4	i	-1	2
CC(C)=C1SC(N2CCCCC2)=NC1=O	-1	i	2	1
Cc1nc2c(cnn2-c2ccccc2Cl)c(=O)n1-c1ccc(N2CCC(C)CC2)cc1	1	+	-6	1
N#C/C(=C/c1cccn1-c1cccc(C(=O)O)c1)c1ccc(Cl)cc1	21	+	-2	0
CCCCOc1ccc(OCCCC)c2c1NC1(N2)C(=O)N(C(C)=O)c2ccccc21	-14	i	5	45*
CC(C)CCC(CCNCc1ccccn1)c1ccc2c(c1)OCO2 (stereo not given)	6	+	22	-2
COc1ccc(N(CC(=O)Nc2nc3ccc(C)cc3s2)S(=O)(=O)c2c(C)nn(C)c2C)cc1	18	+	-1	-51
CC(CCc1ccccn1)C(=O)c1ccccc1 (stereo not given)	x	i	x	2
CC(O)CNc1ncnc2cc(-c3ccc(F)cc3)sc12 (stereo not given)	15	i	-3	-104
COc1ccc(C(=O)O/N=C(\N)c2ccccc2)cc1	-4	i	67*	5
O=[N+]([O-])c1cccc(C2CC(c3ccccc3)=NN2c2ccccc2)c1 (stereo not given)	4	i	3	-2
O=C(O)c1ccc2c(c1)C(=O)N([C@H](Cc1cccc3ccccc13)C(=O)O)C2=O	x	i	x	1
O=C(CSc1nnc(-c2ccncc2)o1)Oc1ccccc1	10	i	-5	-4
SMILES	VLA-4 inh	Myeloid diff 2	Platelet DG rel	SENP1 inh
CC(C)(C)NC(=S)N/N=C\c1ccc(-c2ccc([N+](=O)[O-])cc2)o1	-244	+	-7	-35
CCCCn1c(N)c(N(CCOC)C(=O)C2CCN(c3ncnc4sc(C)c(C)c34)CC2)c(=O)[nH]c1=O	1	i	-1	-16
Cc1cccn2c(=O)c(/C=C(\C#N)C(=O)NCc3ccco3)c(N3CCCCC3)nc12	13	+	-13	-42
O=C(O)C(c1ccccc1)N1C(=O)/C(=C\c2ccc(-c3ccccc3Cl)o2)SC1=S (stereo not given)	-6	i	-5	-26
NC1=NC[C@@H](Cc2ccc(O)cc2)N1CCC12CC3CC(CC(C3)C1)C2	-2	i	-1	0
Cc1cccc(S(=O)(=O)Nc2cccc(-c3cn4ccsc4n3)c2)c1	-2	i	-40	2
O=C(NCc1ccco1)c1cc2ccc(O)cc2oc1=O	-2	i	70*	-15
NC(CCC(=O)NC(CS)C(=O)NCC(=O)O)C(=O)O (stereo not given)	x	+	x	1
CC(C)[C@@H](CO)NC(=O)c1ccc2c3n(nc2c1)-c1ccccc1CO3	2	i	75*	1
O=C(NC(NC(=S)N1CCOCC1)C(Cl)(Cl)Cl)c1ccc(Cl)cc1 (stereo not given)	13	+	5	-3
Cc1ccc(CON=C2CCN(c3ncc(C(F)(F)F)cc3Cl)CC2)cc1	27	+	-1	0
COCCNC(=O)Cn1nc(-c2ccccc2C)ccc1=O	-1	i	-2	1
CC(C)c1cc(=O)[nH]c(N2CCN(Cc3ccc4c(c3)OCO4)CC2)n1	9	i	-4	2
CN1CCCN(C(=O)Cc2c(Cl)cccc2Cl)c2nc3ccccc3nc21	6	+	-2	-68
O=C(CSc1nnc(CNC(=O)c2ccccc2F)o1)NC1CCCCC1	-3	i	5	1
CC(=O)N1CCc2c(sc(NC(=O)C3CC3)c2-c2nc3ccccc3s2)C1	-35	+	21	-43
O=C(NCCc1ccccc1)C1Cc2c(-c3ccccc3Oc3ccccc3)ccnc2O1 (stereo not given)	x	i	x	0
Cc1cc(NC(=O)CSCC(=O)Nc2ccccc2N2CCCCC2)no1	23	i	50*	-1
COC(=O)C1(C)Cc2cc(OC(C)=O)c(OC(C)=O)cc2N1 (stereo not given)	-8	x	4	x
N#C/C(=C/C1=C(N2CCOCC2)C(=C/c2ccc(Cl)cc2)/CC1)C(=O)Nc1ccccc1F	x	+	x	-4
COc1ccc(NC(=S)NNc2ccc([N+](=O)[O-])cc2S(=O)(=O)Nc2ccc(C)cc2C)cc1	-46	i	-12	42*
CCOC(=O)C1(Cc2ccc(OC)cc2)CCN(C(=O)c2cc(C)nn2C)CC1	4	i	-12	1
Cc1cc(Cn2nc(-c3ccccc3)cc2C(=O)NCc2cccs2)on1	x	i	1	-2
COc1cccc(/C=N/NC(=S)Nc2cccnc2)c1	-5	i	7	0
Cc1ccc(C2CC(c3ccccc3OC(F)F)Nc3ncnn32)cc1 (stereo not given)	11	i	51*	0
SMILES	VLA-4 inh	Myeloid diff 2	Platelet DG rel	SENP1 inh
O=C(CCNC(=O)c1ccc([N+](=O)[O-])cc1)Nc1ccccc1N1CCCC1	-7	i	11	-2
O=[N+]([O-])c1cccc(Nc2c([N+](=O)[O-])ccc3nonc23)c1	4	+	7	5
CC(=O)Nc1ccc2cc3ccc(NC(C)=O)cc3nc2c1	-65	+	0	-27
CS(=O)(=O)N1N=C(c2ccc(Br)cc2)CC1c1ccc2c(c1)OCO2 (stereo not given)	-106	+	-1	-8
CCCc1nc(SCC(=O)N2CCN(c3ccccc3)CC2)c2c(=O)n(C)c(=O)n(C)c2n1	0	+	2	3
c1ccc(Oc2cccc(Oc3ccccc3)n2)cc1	4	i	4	0
N#CCSc1ccccc1NC(=O)CN1C(=O)C2CC=CCC2C1=O (stereo not given)	x	+	x	38

Source: PubChem
